Results reported in ChEMBL document CHEMBL4257481, “Synthesis and radioprotective effects of novel benzyl naphthyl sulfoxide (sulfone) derivatives transformed from Ex-RAD” (Medchemcomm, 2018).
Activity calls are given as the source filed them. The rule behind the calls is not given here.

Experiments:
HUVEC [1] = assay: Radioprotective activity against 60Co gamma-irradiation-mediated cytotoxicity in HUVEC assessed as survival rate at 20 uM preincubated for 24 hrs followed by gamma-irradiation and measured after 4 days by MTS assay relative to control; format: functional; conditions: Homo sapiens, light or radiation study, read-out: Survival
How it was run: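 HUVECs in RPMI-1640 with 10% FBS, seeded 4000 cells per mL. After 24 h, exposed to compound from a 100 mM DMSO stock (final 20 µM) for 24 h. Then ⁶⁰Co γ-irradiated at 8.0 Gy, 0.93 Gy min⁻¹, and cultured 4 days with medium changes. MTS added for 3 h at 37 °C and A492 read. Survival calculated relative to non-irradiated cells; mean of three independent experiments.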

HUVEC [2] = assay: Radioprotective activity against 60Co gamma-irradiation-mediated cytotoxicity in HUVEC assessed as increase in survival rate at 40 uM preincubated for 24 hrs followed by gamma-irradiation and measured after 4 days by MTS assay relative to control; format: functional, cell-based; conditions: Homo sapiens
How it was run: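 HUVECs seeded at 4000 cells/mL in RPMI-1640 with 10% FBS. After 24 h, compound added at 40 µM (diluted from 100 mM DMSO stock) for 24 h, then 8.0 Gy 60Co γ at 0.93 Gy/min. Cells grown 4 days with medium changed every 2 days, then MTS for 3 h at 37 °C and A492 read. Survival = blank-corrected OD relative to unirradiated cells; mean of three experiments.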

HUVEC [3] = assay: Cytotoxicity against HUVEC at 100 uM after 24 hrs by MTS assay; format: cell-based; conditions: human
How it was run: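 HUVECs grown in RPMI-1640 with 10% FBS and penicillin/streptomycin, pH 7.2, 37 °C, 5% CO2, then trypsinized at 80% confluence. Compound exposure at 100 µM, with viability read by MTS tetrazolium assay.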

Mus musculus [4] = assay: Radioprotective activity against 60Co gamma-irradiation-induced toxicity in C57/BL mouse assessed as survival rate at 5 mg/kg, ig administered 24 hrs prior to irradiation and measured over 30 days post irradiation (reference value: 50%); format: functional; conditions: light or radiation study, po
Mus musculus [5] = assay: Radioprotective activity against 60Co gamma-irradiation-induced toxicity in C57/BL mouse assessed as survival rate at 300 mg/kg, sc administered 15 mins and 24 hrs prior to irradiation and measured over 30 days post irradiation (reference value: 50%); format: functional; conditions: light or radiation study
HUVEC [6] = assay: Radioprotective activity against 60Co gamma-irradiation-induced DNA damage in HUVEC after 24 hrs by comet assay; format: functional, cell-based; conditions: Homo sapiens
How it was run: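 HUVECs (RPMI-1640, 10% FBS) incubated with compound 24 h, then given 6.0 Gy 60Co γ at 0.93 Gy/min. At 24 h post-irradiation, cells (1 × 10^5/mL) were embedded in comet agarose and lysed 30 min at 4 °C. Alkaline unwinding (300 mM NaOH, 1 mM EDTA, pH > 13) ran 30 min, then electrophoresis at 1.0 V/cm, 20 min. Vista green stain; tail length (µm) of 50 comets/slide; three repeats.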

Mus musculus [7] = assay: Radioprotective activity against 60Co gamma-irradiation-induced toxicity in C57/BL mouse assessed as survival rate at 300 mg/kg, ip administered 15 mins and 24 hrs prior to irradiation and measured over 30 days post irradiation (reference value: 50%); format: functional; conditions: light or radiation study
Mus musculus [8] = assay: Radioprotective activity against 60Co gamma-irradiation-induced body weight loss in C57/BL mouse assessed as increase in body weight at 300 mg/kg, ip administered 15 mins and 24 hrs prior to irradiation and measured over 10 to 30 days post irradiation; format: functional, organism-based

Compound	viability at 20 µM (HUVEC [1]) [%]	Activity (HUVEC [2])	Activity (HUVEC [3])	survival at 5 mg/kg (Mus musculus [4]) [%]	survival at 300 mg/kg (Mus musculus [5]) [%]	Activity (HUVEC [6])	survival at 300 mg/kg (Mus musculus [7]) [%]	Activity (Mus musculus [8])
[O-][S+](Cc1ccccc1F)c1ccc2cc(Br)ccc2c1 (centres undefined)	51.3	Active	Non-Toxic					
[O-][S+](Cc1cccc(Cl)c1)c1ccc2cc(Br)ccc2c1 (centres undefined)	55.1	Active	Non-Toxic					
O=S(=O)(Cc1ccc(Br)cc1)c1ccc2cc(Br)ccc2c1	53.1	Active	Non-Toxic					
O=S(=O)(Cc1ccccc1Cl)c1ccc2cc(Br)ccc2c1	56.7	Active	Non-Toxic					
[O-][S+](Cc1ccc(Br)cc1)c1ccc2ccccc2c1 (centres undefined)	59.3	Active	Non-Toxic					
O=S(=O)(Cc1ccccc1F)c1ccc2cc(Br)ccc2c1	52.4	Active	Non-Toxic					
[O-][S+](Cc1ccc(Cl)cc1)c1ccc2ccccc2c1 (centres undefined)	57.2	Active	Non-Toxic					
C#C[C@]1(O)[C@H](O)C[C@H]2[C@@H]3CCc4cc(OC5CCCC5)ccc4[C@H]3CC[C@@]21C [NYLESTRIOL]				100				
O=C(O)c1ccc(/C=C/S(=O)(=O)Cc2ccc(Cl)cc2)cc1 [RECILISIB SODIUM]	57.5	Active			60			
[O-][S+](Cc1ccc(F)cc1)c1ccc2cc(Br)ccc2c1 (centres undefined)	77.2	Active	Non-Toxic			Active	100	Active
[O-][S+](Cc1ccc(F)cc1)c1ccc2ccccc2c1 (centres undefined)	52	Active	Non-Toxic					
